Results taken from publication PMC2978626 (The Journal of Biological Chemistry, 2010).
Where no end group is shown, it is not given here.

Columns and labels:
[1] = biological target: ^8F1^9F1 (module pair of fibronectin, Fn precursor residues 516–608) (Homo sapiens, UniProt P02751); assay: ITC, binding to ^8F1^9F1; conditions: 10 mM NaH2PO4/K2HPO4, pH 7.4, 25 °C, FnZ peptide 2.97 mM, Fn domain 0.24 mM
Outline: (§1)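 Cell held GBD (proteolytic Fn fragment, dialysed into buffer) or ⁸F1⁹F1 (Pichia-expressed, Endo Hf-trimmed glycans). Syringe held uncapped synthetic test peptide at 10–20× the cell concentration. Both were degassed at 20 °C for 15 min. 2 μl preinjection, then 39 × 7 μl injections at 0.5 μl/s, 307 rpm, 360 s spacing. Averaged heats from a separate peptide-into-buffer run were subtracted; one-site binding fit.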

[2] = biological target: GBD (gelatin-binding domain of fibronectin) (Homo sapiens, UniProt P02751); assay: ITC, binding to GBD
Outline: as §1

[3] = biological target: recombinant fibronectin 100-kDa N-terminal fragment (human); assay: ITC
[4] = biological target: gelatin-binding domain (GBD) of fibronectin, proteolytic fragment (human); assay: ITC
[5] = ITC, 10 mM NaH2PO4/K2HPO4, pH 7.4, 25 °C, FnZ peptide 0.11 mM, Fn domain 0.01 mM

Chain of GBD (gelatin-binding domain of fibronectin) (P02751 308-608 limits assumed): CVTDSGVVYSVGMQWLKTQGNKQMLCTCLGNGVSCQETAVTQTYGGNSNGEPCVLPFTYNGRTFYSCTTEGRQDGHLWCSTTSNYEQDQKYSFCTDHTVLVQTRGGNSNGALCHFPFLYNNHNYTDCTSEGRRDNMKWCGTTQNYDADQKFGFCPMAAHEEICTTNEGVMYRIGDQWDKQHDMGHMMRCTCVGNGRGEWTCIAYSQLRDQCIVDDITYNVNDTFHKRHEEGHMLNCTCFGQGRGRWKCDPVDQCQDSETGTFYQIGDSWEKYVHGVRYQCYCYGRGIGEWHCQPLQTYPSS
Chain of ^8F1^9F1 (module pair of fibronectin, Fn precursor residues 516–608) (P02751 516-608): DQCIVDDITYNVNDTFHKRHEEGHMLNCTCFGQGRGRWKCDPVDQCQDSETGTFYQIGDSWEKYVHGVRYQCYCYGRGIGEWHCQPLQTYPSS

Molecule: RNPHLMGIGGGLAGESGETTPK [FnZ peptide]
- ΔH [1]: -29.8 kcal/mol
- ΔS [1]: −77.2 cal/mol K^−1
- Kd [2]: 540 ± 40 nM
- ΔH [2, 5]: -17.7 kcal/mol
- ΔS [2, 5]: −30.8 cal/mol K^−1

B1: FnZ(370-428), recombinant fragment of the fibronectin-binding protein FnZ from S. zooepidemicus (domain or fragment)
chain: GPLGSRNPHLMGIGGGLAGESGETTPKPGQTGGQGPVIETTEDTQKGMSGQSGGTIESENTKKP
- Kd [3]: 0.8 nM
- dH [3]: -54.6 kcal/mol
- stoichiometry N [3]: 1.06

Molecule: H-RNPHLMGIGGGLAGESGETTPK-OH [FnZ synthetic peptide, residues 370-391]
- Kd [4]: 540 nM
- dH [4]: -17.7 kcal/mol
